# Measured values taken from ChEMBL document CHEMBL3853270, “Influence of Birch Bark Triterpenes on Keratinocytes and Fibroblasts from Diabetic and Nondiabetic Donors” (2016).
# The source made the active and inactive calls. The calls are words filed in the database; no cut-off is given here.
# Legend:
# Type in all cases: functional
# [1] = tested on: Fibroblast; experiment: Effect on growth factors related gene expression in diabetic adult human primary fibroblasts assessed as FGF2 mRNA levels at 1.96 uM after 6 hrs by qPCR analysis
# How it was run: (§1)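 Primary human dermal fibroblasts (young or adult nondiabetic, adult diabetic donor) were treated for 6 h against a 0.1% DMSO solvent control. RNA from 320 000 cells per sample was measured by Fluidigm Biomark high-throughput qPCR. Values are fold change relative to solvent control, from four independent experiments, with SD. One-way ANOVA with Bonferroni post-test was applied.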
# [2] = tested on: Fibroblast; experiment: Effect on pro-inflammatory related gene expression in non-diabetic young human primary fibroblasts assessed as IL6 mRNA levels at 1.96 uM after 6 hrs by qPCR analysis
# [3] = tested on: Fibroblast; experiment: Effect on adhesion molecules related gene expression in non-diabetic adult human primary fibroblasts assessed as ICAM1 mRNA levels at 1.96 uM after 6 hrs by qPCR analysis
# How it was run: (§2)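 Dermal fibroblasts from nondiabetic adult and diabetic adult donors, exposed for 6 h at 1.96 or 9.81 μM. ICAM-1 and VCAM-1 mRNA measured by standard qRT-PCR, n = 3. Fold change versus 0.1% DMSO control, SD, one-way ANOVA with Bonferroni post-test.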
# [4] = tested on: Keratinocyte; experiment: Effect on cellular connection related gene expression in non-diabetic young human primary keratinocytes assessed as CLDN4 mRNA levels at 1.96 uM after 6 hrs by qPCR analysis
# [5] = tested on: Keratinocyte; experiment: Effect on growth factor related gene expression in non-diabetic young human primary keratinocytes assessed as VEGFA mRNA levels at 1.96 uM after 6 hrs by qPCR analysis
# How it was run: (§3)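 Primary human keratinocytes (nondiabetic young or adult, diabetic adult donors) were exposed to compound for 6 h, with 0.1% DMSO as solvent control. Total RNA came from 400 000 cells per sample and was assayed on a Fluidigm Biomark high-throughput qPCR chip. Results are fold change vs solvent control, from 2−4 independent experiments on two donors per group, with SD. Groups were compared by one-way ANOVA with Bonferroni post-test.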
# [6] = tested on: Keratinocyte; experiment: Effect on growth factor related gene expression in non-diabetic young human primary keratinocytes assessed as PDGFB mRNA levels at 1.96 uM after 6 hrs by qPCR analysis; how it was run: as §3
# [7] = tested on: Fibroblast; experiment: Effect on antiinflammatory related gene expression in non-diabetic adult human primary fibroblasts assessed as NFKBIA mRNA levels at 9.81 uM after 6 hrs by qPCR analysis
# How it was run: (§4)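 Primary dermal fibroblasts from one nondiabetic young, one nondiabetic adult and one diabetic adult donor; 320 000 cells per sample, 6 h at 1.96 or 9.81 μM. RNA measured on a high-throughput qPCR chip. Fold change versus 0.1% DMSO control, four independent experiments, SD, one-way ANOVA with Bonferroni post-test.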
# [8] = tested on: Fibroblast; experiment: Effect on chemokines related gene expression in non-diabetic young human primary fibroblasts assessed as CCL2 mRNA levels at 9.81 uM after 6 hrs by qPCR analysis; how it was run: as §1
# [9] = Effect on wound healing activity in non-diabetic adult human primary keratinocytes assessed as upregulation of RANTES protein levels at 1.96 uM after 24 hrs by bead-based suspension array analysis; conditions: Keratinocyte
# [10] = tested on: Fibroblast; experiment: Effect on chemokines related gene expression in non-diabetic young human primary fibroblasts assessed as WDR26 mRNA levels at 9.81 uM after 6 hrs by qPCR analysis; how it was run: as §1
# [11] = tested on: Fibroblast; experiment: Effect on adhesion molecules related gene expression in non-diabetic adult human primary fibroblasts assessed as ICAM1 mRNA levels at 9.81 uM after 6 hrs by qPCR analysis; how it was run: as §2
# [12] = tested on: Keratinocyte; experiment: Effect on cellular connection related gene expression in non-diabetic young human primary keratinocytes assessed as CLDN4 mRNA levels at 9.81 uM after 6 hrs by qPCR analysis
# [13] = tested on: Keratinocyte; experiment: Effect on pro-inflammatory related gene expression in diabetic adult human primary keratinocytes assessed as TNF mRNA levels at 9.81 uM after 6 hrs by qPCR analysis
# [14] = tested on: Keratinocyte; experiment: Effect on AQP3 mRNA expression levels in diabetic adult human primary keratinocytes at 9.81 uM after 6 hrs by qPCR analysis
# How it was run: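 Primary keratinocytes from nondiabetic young and adult and diabetic adult donors; 400 000 cells per sample, 6 h exposure at 1.96 or 9.81 μM. RNA extracted and read on a high-throughput qPCR chip. Results are fold change versus 0.1% DMSO solvent control from 5−7 independent experiments over two donors per group, SD, one-way ANOVA with Bonferroni post-test.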
# [15] = tested on: Fibroblast; experiment: Effect on chemokines related gene expression in non-diabetic adult human primary fibroblasts assessed as WDR26 mRNA levels at 1.96 uM after 6 hrs by qPCR analysis
# [16] = tested on: Keratinocyte; experiment: Effect on transcription factor related gene expression in diabetic adult human primary keratinocytes assessed as JUN mRNA levels at 9.81 uM after 6 hrs by qPCR analysis
# [17] = tested on: Fibroblast; experiment: Effect on antiinflammatory related gene expression in diabetic adult human primary fibroblasts assessed as SOCS3 mRNA levels at 9.81 uM after 6 hrs by qPCR analysis; how it was run: as §4
# [18] = tested on: Fibroblast; experiment: Effect on transcription factor related gene expression in non-diabetic adult human primary fibroblasts assessed as JUN mRNA levels at 1.96 uM after 6 hrs by qPCR analysis
# [19] = Effect on wound healing activity in non-diabetic adult human primary fibroblasts assessed as upregulation of soluble VCAM1 protein levels at 1.96 uM after 24 hrs by bead-based suspension array analysis; conditions: Fibroblast
# [20] = tested on: Fibroblast; experiment: Effect on pro-inflammatory related gene expression in non-diabetic adult human primary fibroblasts assessed as IL1B mRNA levels at 9.81 uM after 6 hrs by qPCR analysis
# [21] = tested on: Fibroblast; experiment: Effect on chemokines related gene expression in non-diabetic young human primary fibroblasts assessed as WDR26 mRNA levels at 1.96 uM after 6 hrs by qPCR analysis; how it was run: as §1
# [22] = tested on: Fibroblast; experiment: Effect on antioxidant related gene expression in non-diabetic adult human primary fibroblasts assessed as NFE2L2 mRNA levels at 1.96 uM after 6 hrs by qPCR analysis
# [23] = tested on: Keratinocyte; experiment: Effect on pro-inflammatory related gene expression in diabetic adult human primary keratinocytes assessed as IL6 mRNA levels at 9.81 uM after 6 hrs by qPCR analysis
# [24] = tested on: Fibroblast; experiment: Effect on pro-inflammatory related gene expression in non-diabetic adult human primary fibroblasts assessed as PTGS2 mRNA levels at 9.81 uM after 6 hrs by qPCR analysis
# [25] = tested on: Keratinocyte; experiment: Effect on transcription factor related gene expression in non-diabetic adult human primary keratinocytes assessed as JUN mRNA levels at 1.96 uM after 6 hrs by qPCR analysis
# [26] = tested on: Keratinocyte; experiment: Effect on growth factor related gene expression in non-diabetic young human primary keratinocytes assessed as VEGFA mRNA levels at 9.81 uM after 6 hrs by qPCR analysis; how it was run: as §3
# [27] = tested on: Keratinocyte; experiment: Effect on growth factor related gene expression in diabetic adult human primary keratinocytes assessed as VEGFA mRNA levels at 9.81 uM after 6 hrs by qPCR analysis; how it was run: as §3
# [28] = tested on: Keratinocyte; experiment: Effect on cellular connection related gene expression in non-diabetic young human primary keratinocytes assessed as GJB2 mRNA levels at 9.81 uM after 6 hrs by qPCR analysis
# [29] = tested on: Fibroblast; experiment: Effect on growth factor related gene expression in non-diabetic adult human primary fibroblasts assessed as GDF15 mRNA levels at 1.96 uM after 6 hrs by qPCR analysis; how it was run: as §1
smiles,measurement,setting,value
C=C(C)[C@@H]1CC[C@]2(CO)CC[C@]3(C)[C@H](CC[C@@H]4[C@@]5(C)CC[C@H](O)C(C)(C)[C@@H]5CC[C@]43C)[C@@H]12 [BETULIN],fold change (FC),[1],2
same,fold change (FC),[2],45
same,fold change (FC),[3],144
same,fold change (FC),[4],1.5
same,fold change (FC),[5],1.3
same,fold change (FC),[6],1.2
same,fold change (FC),[7],11
same,fold change (FC),[8],4.3
same,Activity,[9],Active
same,fold change (FC),[10],1.4
same,fold change (FC),[11],152
same,fold change (FC),[12],1.9
same,fold change (FC),[13],13
same,fold change (FC),[14],0.8
same,fold change (FC),[15],0.9
same,fold change (FC),[16],1.7
same,fold change (FC),[17],1.4
same,fold change (FC),[18],1.9
same,Activity,[19],Active
same,fold change (FC),[20],214
same,fold change (FC),[21],1.1
same,fold change (FC),[22],1.3
same,fold change (FC),[23],26
same,fold change (FC),[24],179
same,fold change (FC),[25],1.3
same,fold change (FC),[26],1.4
same,fold change (FC),[27],2.2
same,fold change (FC),[28],0.8
same,fold change (FC),[29],2.1
